Source: the array DNA melting data of Ke et al. (doi:10.1101/2024.01.08.574731)

Key:
[1] = folding enthalpy; higher = less favourable; fluorescence melt of hairpins on a sequencing array, two-state fit; conditions: sodium 0.088 M
Procedure, shortened: (§1)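 Two-state fits, bootstrapped, provided melting temperature and folding enthalpy from Cy3 fluorescence normalised to pre-quench Cy3 and to control constructs. Library hairpins with annealed Cy3 and quencher oligos were imaged on a sequenced MiSeq flow cell in 50 mM Na-HEPES pH 8.0, 25 mM NaCl, at 2.5 °C intervals up to 60 °C. Four replicates were combined with inverse-variance weighting. A 9.35 °C upward shift was applied to fitted temperatures to match UV melts.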

[2] = melting temperature; fluorescence melt of hairpins on a sequencing array, two-state fit, raised by 9.35 °C to match UV melts; conditions: sodium 0.088 M
Procedure, shortened: as §1

Row | Sequence | folding enthalpy [1] [kcal/mol] | Tm [2] [°C]
1 | GATCGACCTCTCGATC ((((((....)))))) | -35.8 | 50
2 | GATCGACGCTCGATC ((((((...)))))) | -41.3 | 49.6
3 | GATCGACGTTTCGATC ((((((....)))))) | -42.5 | 50.9
4 | GATCGACTGTTCGATC ((((((....)))))) | -40.5 | 50.6
5 | GATCGAGACTTCGATC ((((((....)))))) | -43.3 | 57.2
6 | GATCGAGAGATCGATC ((((((....)))))) | -25.6 | 54.7
7 | GATCGAGAGCTCGATC ((((((....)))))) | -36.5 | 51.8
8 | GATCGAGAGGTCGATC ((((((....)))))) | -19 | 50.1
9 | GATCGAGATGTCGATC ((((((....)))))) | -37 | 52.5
10 | GATCGAGCCCTCGATC ((((((....)))))) | -42.1 | 56.4
11 | GATCGAGCGTCGATC ((((((...)))))) | -31.7 | 51
12 | GATCGAGGAAACCCGATC (((((.(....).))))) | -33.1 | 47.8
13 | GATCGAGGACTCGATC ((((((....)))))) | -38.4 | 60.1
14 | GATCGAGGATCGATC ((((((...)))))) | -35.4 | 59.6
15 | GATCGAGGCCTCGATC ((((((....)))))) | -49.1 | 62.2
16 | GATCGAGGCTTCGATC ((((((....)))))) | -41.8 | 57.9
17 | GATCGAGTATCGATC ((((((...)))))) | -40.9 | 59.6
18 | GATCGAGTCATCGATC ((((((....)))))) | -35.4 | 60.7
19 | GATCGAGTCGTCGATC ((((((....)))))) | -35.6 | 54.9
20 | GATCGAGTGCTCGATC ((((((....)))))) | -58.9 | 53.8
21 | GATCGATAAATCGATC ((((((....)))))) | -39.9 | 52.3
22 | GATCGATAGCTCGATC ((((((....)))))) | -41.9 | 49.6
23 | GATCGATATCTCGATC ((((((....)))))) | -36 | 51
24 | GATCGATCACTCGATC ((((((....)))))) | -41.5 | 51.2

Row | Sequence | folding enthalpy [1] [kcal/mol] | Tm [2] [°C]
25 | GATCGATCAGTCGATC ((((((....)))))) | -43.1 | 51.1
26 | GATCGATCCCTCGATC ((((((....)))))) | -44.1 | 52.8
27 | GATCGATCGATCGATC ((((((....)))))) | -57.6 | 57.1
28 | GATCGATCTATCGATC ((((((....)))))) | -42.5 | 56.3
29 | GATCGATGAATCGATC ((((((....)))))) | -41.1 | 55.1
30 | GATCGATGCATCGATC ((((((....)))))) | -46.9 | 59.7
31 | GATCGATGCCTCGATC ((((((....)))))) | -38.1 | 52.5
32 | GATCGATGGATCGATC ((((((....)))))) | -36.5 | 54.5
33 | GATCGATGGCTCGATC ((((((....)))))) | -34 | 50.2
34 | GATCGATGTCTCGATC ((((((....)))))) | -39 | 51.5
35 | GATCGATGTTTCGATC ((((((....)))))) | -43 | 53.5
36 | GATCGATTCGTCGATC ((((((....)))))) | -41.5 | 55.1
37 | GATCGATTGTTCGATC ((((((....)))))) | -37.4 | 53.1
38 | GATCGATTTGTCGATC ((((((....)))))) | -41.5 | 55.5
39 | GATCGATTTTCGATC ((((((...)))))) | -35.2 | 54.4
40 | GATCGCAAATGCGATC ((((((....)))))) | -40.5 | 68
41 | GATCGCAAGCGCGATC ((((((....)))))) | -31 | 67.8
42 | GATCGCAAGGGCGATC ((((((....)))))) | -29.3 | 68
43 | GATCGCACAGGCGATC ((((((....)))))) | -33 | 68.1
44 | GATCGCACCGCGATC ((((((...)))))) | -34 | 69
45 | GATCGCACTGCGATC ((((((...)))))) | -35 | 68.3
46 | GATCGCAGAAGCGATC ((((((....)))))) | -30.8 | 66.9
47 | GATCGCATAGGCGATC ((((((....)))))) | -32 | 68.2
48 | GATCGCATGAGCGATC ((((((....)))))) | -27.4 | 69.3

Row | Sequence | folding enthalpy [1] [kcal/mol] | Tm [2] [°C]
49 | GATCGCCCGTGCGATC ((((((....)))))) | -33.7 | 64
50 | GATCGCCGATGCGATC ((((((....)))))) | -32 | 66.6
51 | GATCGCCGGTGCGATC ((((((....)))))) | -35.1 | 66
52 | GATCGCCGTCGCGATC ((((((....)))))) | -36.5 | 66.6
53 | GATCGCCTACGCGATC ((((((....)))))) | -39.5 | 67.4
54 | GATCGCCTGCGCGATC ((((((....)))))) | -32 | 67.2
55 | GATCGCGAAAGCGATATC ((((((....)))..))) | -11.8 | 59.2
56 | GATCGCGAGTGCGATC ((((((....)))))) | -33.8 | 66.3
57 | GATCGCGATGGCGATC ((((((....)))))) | -37.7 | 68.8
58 | GATCGCGCTGGCGATC ((((((....)))))) | -32.5 | 68.9
59 | GATCGCGGAAACGTGATC ((((.((....)).)))) | -38.6 | 57.5
60 | GATCGCGGGGCGATC ((((((...)))))) | -29.8 | 68
61 | GATCGCGGGTGCGATC ((((((....)))))) | -34.5 | 68.4
62 | GATCGCGGTTGCGATC ((((((....)))))) | -25.1 | 68.9
63 | GATCGCTAACGCGATC ((((((....)))))) | -35.7 | 66.5
64 | GATCGCTAAGGCGATC ((((((....)))))) | -39.2 | 67.8
65 | GATCGCTAGGGCGATC ((((((....)))))) | -34.8 | 68.2
66 | GATCGCTCAAGCGATC ((((((....)))))) | -43.6 | 68
67 | GATCGGAAACCGATC ((((((...)))))) | -38 | 56
68 | GATCGGAAAGCCGATC ((((((....)))))) | -35.4 | 51.3
69 | GATCGGAAGCCCGATC ((((((....)))))) | -36.5 | 54.1
70 | GATCGGAAGTCCGATC ((((((....)))))) | -38.9 | 55.2
71 | GATCGGACACCCGATC ((((((....)))))) | -41.5 | 54.7
72 | GATCGGACATCCGATC ((((((....)))))) | -38.7 | 55.3

Row | Sequence | folding enthalpy [1] [kcal/mol] | Tm [2] [°C]
73 | GATCGGACCTCCGATC ((((((....)))))) | -40.7 | 56.6
74 | GATCGGACGACCGATC ((((((....)))))) | -35.1 | 57.3
75 | GATCGGACGCCCGATC ((((((....)))))) | -38 | 57.3
76 | GATCGGACTACCGATC ((((((....)))))) | -36.6 | 55.6
77 | GATCGGACTTCCGATC ((((((....)))))) | -42.3 | 57.2
78 | GATCGGAGAACCGATC ((((((....)))))) | -33.8 | 52.6
79 | GATCGGAGCCCGATC ((((((...)))))) | -31.2 | 53.4
80 | GATCGGAGGCCGATC ((((((...)))))) | -40.3 | 55.8
81 | GATCGGAGGTCCGATC ((((((....)))))) | -31.5 | 57.6
82 | GATCGGATAACCGATC ((((((....)))))) | -35.1 | 56.2
83 | GATCGGATCCCCGATC ((((((....)))))) | -41.4 | 54
84 | GATCGGATCCCGATC ((((((...)))))) | -38 | 56
85 | GATCGGATCTCCGATC ((((((....)))))) | -40.4 | 56.7
86 | GATCGGATGTCCGATC ((((((....)))))) | -38.2 | 56.8
87 | GATCGGCAATCCGATC ((((((....)))))) | -44.7 | 55
88 | GATCGGCACTCCGATC ((((((....)))))) | -40.5 | 57.1
89 | GATCGGCAGCCCGATC ((((((....)))))) | -36.1 | 54.9
90 | GATCGGCATACCGATC ((((((....)))))) | -40.5 | 56.9
91 | GATCGGCATCCCGATC ((((((....)))))) | -40.9 | 54.1
92 | GATCGGCCATCCGATC ((((((....)))))) | -40.4 | 55.5
93 | GATCGGCCGAAAGGCATC (((..(((....)))))) | -6.97 | 26.9
94 | GATCGGCCGACCGATC ((((((....)))))) | -34.6 | 57.9
95 | GATCGGCCGTCCGATC ((((((....)))))) | -39.7 | 58.3
96 | GATCGGCCTCCGATC ((((((...)))))) | -34.3 | 59.4
